Published values from different studies.
Each line is one published result; the experiments were not run side by side.
EGFR C797S/L858R/T790M: Epidermal growth factor receptor (EGFR, Homo sapiens, UniProt P00533, C797S/L858R/T790M)
Ephx2: Bifunctional epoxide hydrolase 2 (Ephx2, Mus musculus, UniProt P34914)
AMY1A: Alpha-amylase 1A (AMY1A, Homo sapiens, UniProt P0DUB6)
EGFR: Epidermal growth factor receptor (EGFR, Homo sapiens, UniProt P00533)
APC: Adenomatous polyposis coli protein (APC, Homo sapiens, UniProt P25054)

Structure (SMILES)	target	effect on	action	method	IC50 [nM]
Cc1ncc(CN2CCN(Cc3ccccn3)CC2)c2cc(C(=O)c3ccc4c(c3)OCCO4)oc12	EGFR C797S/L858R/T790M	enzyme activity	inhibitor	ADP detection	29
O=C(Nc1ccc(-c2cccc3cccnc23)cc1)C1CCN(S(=O)(=O)c2ccccc2Cl)CC1	Ephx2	enzyme activity	inhibitor	fluorescence	95.9
Oc1ccc([C@@H]2c3c(O)cc(O)cc3[C@@H]3c4c(cc(O)c5c4[C@@H]2[C@H](c2ccc(O)cc2)[C@H]5c2cc(O)cc4c2[C@@H](c2cc(O)cc(O)c2)[C@H](c2ccc(O)cc2)O4)O[C@H]3c2ccc(O)cc2)cc1	AMY1A	enzyme activity	inhibitor	–	5300
Cc1c(Cc2ccccc2)c(=O)oc2c(C)c(OCC(=O)NN=Cc3ccccc3)ccc12	EGFR	enzyme activity	inhibitor	ATP luminescence	307
O=C(Nc1ccc(-c2cccc3ncccc23)cc1)C1CCN(S(=O)(=O)c2ccccc2Cl)CC1	Ephx2	enzyme activity	inhibitor	fluorescence	17.2
CC(C)C[C@H](NC(=O)[C@H](Cc1ccc2ccccc2c1)NC(=O)[C@H](CCC(=O)O)NC(=O)c1ccccn1)C(=O)NC1CC1c1ccccc1 (stereo partly drawn)	APC	ligand displacement	–	FP	30200
O=C(Nc1ccc(-c2ccc3cccnc3c2)cc1)C1CCN(S(=O)(=O)c2ccccc2Cl)CC1	Ephx2	enzyme activity	inhibitor	fluorescence	38.2
COc1cc(C(=O)N[C@@H](CCC(=O)O)C(=O)N[C@@H](Cc2ccc3ccccc3c2)C(=O)N[C@@H](CC(C)C)C(=O)NC2CC2c2ccccc2)ccn1 (stereo partly drawn)	APC	ligand displacement	–	FP	38900
COc1ccc2nc3cc(Cl)ccc3c(Nc3cc(CN4CCCC4)c(O)c(CN4CCCC4)c3)c2n1	Palmitoyl-protein thioesterase 1 (Homo sapiens, UniProt P50897)	enzyme activity	inhibitor	–	> 125000
CC(C)C[C@H](NC(=O)[C@H](Cc1ccc2ccccc2c1)NC(=O)[C@H](CCC(=O)O)NC(=O)c1ccccc1)C(=O)NC1CC1c1ccccc1 (stereo partly drawn)	APC	ligand displacement	–	FP	77600
Oc1ccc(/C=C/c2cc(O)cc(O)c2)cc1	AMY1A	enzyme activity	inhibitor	–	> 100000
Cc1ccc2c(-c3cc4c(CN5CCN(Cc6ccccn6)CC5)cnc(C)c4o3)cc(=O)oc2c1	EGFR	enzyme activity	inhibitor	ADP detection	8.38
CC(C)C[C@H](NC(=O)[C@H](Cc1ccc2ccccc2c1)NC(=O)[C@H](CCC(=O)O)NC(=O)c1cccc(F)c1)C(=O)NC1CC1c1ccccc1 (stereo partly drawn)	APC	ligand displacement	–	FP	29500
Cc1ncc(CN2CCc3ccccc3C2)c2cc(C(=O)c3ccc4c(c3)OCCO4)oc12	EGFR C797S/L858R/T790M	enzyme activity	inhibitor	ADP detection	42.7
CC(C)C[C@H](NC(=O)[C@H](Cc1ccc2ccccc2c1)NC(=O)[C@H](CCC(=O)O)NC(=O)c1cccc(C(F)(F)F)c1)C(=O)NC1CC1c1ccccc1 (stereo partly drawn)	APC	ligand displacement	–	FP	10700
